# Runt-CBFb FRET = blocks binding of human RUNX1 Runt domain to CBFb; Q01196+Q13951; Cerulean-Runt/Venus-CBFb FRET ratio 530/480, 1 h; inhibition, % at 20 µM; hit rate 0.46% among 220,000;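 active means inhibition over about 50% at 20 µM in the single-dose screen, limit read from the data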;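 further: 0% = DMSO wells and 100% = excess unlabeled CBFb competitor control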
#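 Schedule: protein complex preformed 1 h, compound exposure 1 h, room temperature, dark; test system: Cerulean-labeled Runt domain protein; amount: 100 nM per protein; buffer or medium: Tris 50 mM pH 7.5, KCl, K2SO4, 0.01% BSA; read-out: loss of energy transfer signal; detection: FRET fluorescence; controls: 5 µM unlabeled CBFb as full-inhibition high control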
# Hck-Nef inh = human Hck-Nef kinase inhibition; Recombinant Hck-YEEI plus Nef, Z-Lyte FRET kinase assay; inhibition, % at 20 µM; AID 463187; P08631; hit rate 0.68% among 220,000;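 active means Hck-Nef kinase inhibition above about 50%, limit read from the data; inactive means inhibition below that limit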;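 further: 0% = DMSO with Hck plus Nef and 100% = Hck alone without Nef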
# Target sequence (P08631 whole entry, looked up): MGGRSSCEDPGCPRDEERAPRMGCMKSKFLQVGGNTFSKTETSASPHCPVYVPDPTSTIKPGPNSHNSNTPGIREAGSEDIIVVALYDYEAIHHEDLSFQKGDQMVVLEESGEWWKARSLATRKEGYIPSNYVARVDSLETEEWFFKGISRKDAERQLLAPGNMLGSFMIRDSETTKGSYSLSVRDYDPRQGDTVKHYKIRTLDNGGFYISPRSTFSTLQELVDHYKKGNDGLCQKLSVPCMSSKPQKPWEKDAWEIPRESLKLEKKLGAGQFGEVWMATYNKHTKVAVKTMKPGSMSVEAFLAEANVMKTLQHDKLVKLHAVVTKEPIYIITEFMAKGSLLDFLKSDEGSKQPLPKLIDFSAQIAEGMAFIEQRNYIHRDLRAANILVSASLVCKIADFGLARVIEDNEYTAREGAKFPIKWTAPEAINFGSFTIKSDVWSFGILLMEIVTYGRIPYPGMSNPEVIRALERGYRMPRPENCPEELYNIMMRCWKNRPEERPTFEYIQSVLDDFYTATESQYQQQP
# RanGTP-Imp inh = disruptors of Ran-importin-beta complex formation – biochemical, FRET, CFP-Ran, YFP-importin-beta, homogeneous, primary screen; inhibition, % (test concentration not listed); hit rate 1.1% among 300,000; cell-free CFP-Ran/YFP-importin-beta FRET ratio;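 active means more than half of the replicate wells show a fall in the fluorescence ratio signal beyond about 16%, limit read from the data, passing the limit was not always enough; inconclusive means exactly half of the replicate wells pass the set limit; inactive means fewer than half of replicates pass the limit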;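 further: 0% = DMSO wells and 100% = Ran loaded with GDP instead of GTP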
# Runt-SMMHC FRET = Runt domain-CBFb-SMMHC interaction inhibition; Q01196+Q13951; Cerulean-Runt/Venus-CBFb-SMMHC FRET ratio 530/480, 1 h; inhibition, % at 20 µM; hit rate 0.74% among 220,000; AID 1434;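 active means mean inhibition across duplicate retests at 20 µM reaching about 50%, limit read from the data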;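 further: 0% = DMSO wells and 100% = wells with excess untagged CBFb-SMMHC; inhibitors lower the FRET ratio by blocking Runt binding to CBFb-SMMHC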
# Numbers without * were called inactive; ? = inconclusive; nt = no result shown; + = active, no number. In the library only some 1.7% were active in any assay of this set; here they are far more common.
SMILES,Runt-CBFb FRET,Hck-Nef inh,RanGTP-Imp inh,Runt-SMMHC FRET
O=C(O)CCCCC1CCSS1 (centres undefined),38,101*,-2,27
CCOc1cc2c(cc1OC)C(NC(=O)c1ccco1)CC2=O (centres undefined),nt,nt,3,nt
Cc1cc(=O)n2c3ccccc3n(C)c2n1,nt,nt,4,nt
C/C(N)=C(/C#N)C(=O)COc1ccc(Cl)cc1Cl,-1,13,?,2
Cc1ccc(-n2c(SCC(=O)NC3CCS(=O)(=O)C3)nc3ccccc3c2=O)cc1C (centres undefined),nt,nt,4,nt
COCCNC(=S)N=Nc1c(O)[nH]c2c(C)cc(C)cc12,-1,5,156*,-1
Cc1ccc2[nH]c3c(=O)n(CC(=O)NCCCN4CCN(c5ccc(F)cc5)CC4)ncc3c2c1,nt,nt,2,nt
CCOc1ccc(CNc2ccc3c(c2)ncn3C(C)(C)C)cc1,nt,nt,19*,nt
CCn1nc(C)c(CNC(=O)C2CCC(=O)N(Cc3ccc(Cl)cc3)C2)c1C (centres undefined),nt,nt,2,nt
CCNC(=O)c1cc2c(=O)n3cccc(C)c3nc2n(Cc2ccc(C)cc2)c1=N,11,71*,+,41
Cc1cc(Cl)ccc1OCC(=O)NNC(=O)c1cccnc1,nt,nt,5,nt
Cc1ccccc1-n1ncc2c1CC(C)(C)CC2NC(=O)c1snnc1C (centres undefined),nt,nt,2,nt
C=CCc1cc(/C=C/c2nc(O)c([N+](=O)[O-])c(=O)[nH]2)cc(OC)c1O,38,32,34*,80*
O=C(Cn1nnc(-c2cccs2)n1)NCCc1ccccc1,0,-6,10,-4
CCC(=O)NCCCNc1nc2c(C)cccc2cc1C#N,9,44,41*,34
CCCCCCc1cc2cc(-c3nnc(-c4cc(OC)c(OC)c(OC)c4)o3)c(=O)oc2cc1O,123*,-7,139*,75*
Nc1cccc2c1C(=O)N(CCOc1ccccc1F)C2=O,nt,nt,42*,nt
Cc1cc(C)n2nc(C(=O)N3CCCC(N4CCN(c5ccccc5C)CC4)C3)cc2n1 (centres undefined),nt,nt,5,nt
COc1ccc(C2CC(c3cccs3)=NN2S(C)(=O)=O)cc1OC (centres undefined),0,24,nt,1
N#CC1=C(N)Oc2cc3ccccc3cc2C1c1cccnc1 (centres undefined),-1,-2,-2,-2
Cc1c(Br)c([N+](=O)[O-])nn1C(C)C(=O)Nc1c(C)n(C)n(-c2ccccc2)c1=O (centres undefined),-3,-2,-2,-2
COc1ccc(C2=NN(c3ccc(C=O)cc3)C(c3ccccc3)C2)cc1 (centres undefined),nt,nt,31*,nt
N#CC1=C(N)Oc2cc(N)ccc2C1c1ccccc1F (centres undefined),nt,nt,121*,nt
CCCCC[C@H](O)/C=C/[C@H]1CCC(=O)[C@@H]1CCCCCCC(=O)N1CCCCC1CO (some centres undefined),nt,nt,4,nt
Cc1ccc2nc(NCc3ccccc3)c(C#N)cc2c1,42,13,38*,83
SMILES,Runt-CBFb FRET,Hck-Nef inh,RanGTP-Imp inh,Runt-SMMHC FRET
O=C(O)COc1ccc2c(c1)O/C(=C\c1ccco1)C2=O,nt,nt,25*,nt
O=C(Nc1ccc(F)cc1Cl)C1=COCCO1,nt,nt,1,nt
N#CC1=C(N)Oc2cc(N)ccc2C1c1ccsc1 (centres undefined),23,1,33*,23
CN(C(=O)COC(=O)c1ccccc1SCC(=O)N1CCCC1)c1ccccc1,nt,nt,-1,nt
CC1CCc2sc3ncn4nc(C(=O)NCc5ccco5)nc4c3c2C1 (centres undefined),-2,-4,120*,-4
Fc1ccc(NC(=S)N2CCN(c3cccc(C(F)(F)F)c3)CC2)cc1,3,0,27*,1
CCN(CC)c1nc2ccccc2nc1C(C#N)C(=O)NCCCOC (centres undefined),67*,5,nt,61*
CCN(CC)c1nc2ccccc2nc1C(C#N)C(=O)NCCc1ccccc1 (centres undefined),34,2,52*,59*
CCN(CC)S(=O)(=O)c1cccc(C(=O)/C=C2/N(C)c3ccccc3C2(C)C)c1,9,8,27*,12
CN(C)S(=O)(=O)c1ccc(C(=O)NCC(=O)N/N=C/c2ccccc2Cl)cc1,4,24,1,-5
N#CC(C(=O)NCCc1ccccc1)c1nc2ccccc2nc1N1CCOCC1 (centres undefined),-19,-4,?,-38
O=c1cc2oc3cc(O)c(O)cc3c(-c3ccccc3[N+](=O)[O-])c-2cc1O,nt,nt,18*,nt
Cc1ccc(S(=O)(=O)c2c(N)n(NC(=O)C3CC3)c3nc4ccccc4nc23)cc1,29,73*,9,76*
Cc1[nH]c2ccccc2c1/C=C/C(=O)c1ccccc1,-31,2,41*,-36
O=c1oc2cc(O)ccc2c2c1CCCC2,48,38,10,108*
O=C(NCC(c1ccco1)N1CCc2ccccc21)C(=O)Nc1ccc(F)cc1F (centres undefined),nt,nt,-3,nt
CCN1C(=O)CSc2ccc(C(=O)OC)cc21,2,-3,1,1
CN1CCc2c(sc3c2C(=O)NC(c2ccccc2)N3)C1 (centres undefined),106*,5,5,76*
CCc1nnc(NS(=O)(=O)c2ccc(N/C=C/C(=O)c3ccc(OC)cc3)cc2)s1,11,33,3,50*
CC(=O)NC(Cc1c[nH]c2ccccc12)C(=O)OCC(=O)N1CCCCCC1 (centres undefined),1,6,2,0
CC1C2(C)OCC(C#N)(C(=N)O2)C1(C#N)C#N (centres undefined),21,8,7,51*
COC(=O)/C=C/c1ccsc1NC(C)=O,-1,5,0,2
COc1ccc(-c2nc3ccc(C(=O)NCC(OC)OC)cc3nc2-c2ccc(OC)cc2)cc1,4,8,16*,3
O=c1oc2ccccc2cc1-c1nc2c(s1)CCCC2,52*,33,83*,42
CC1Cc2ccccc2N1C(=O)C1CC(=O)N(c2ccccc2)C1 (centres undefined),nt,nt,1,nt
SMILES,Runt-CBFb FRET,Hck-Nef inh,RanGTP-Imp inh,Runt-SMMHC FRET
C/C(N)=C(/C#N)C(=O)COC(=O)CNC(=O)c1ccc(Cl)cc1Cl,0,-4,37*,-23
CCc1nc(N)c(C#N)c(-c2cccnc2)c1C,0,2,nt,0
Cc1c(C=Nc2ccc(S(=O)(=O)CCO)cc2)c(O)[nH]c(=O)c1C#N,nt,nt,-28,nt
O=c1c2ccccc2[nH]c2ccc(F)cc12,3,71*,116*,87*
CS(=O)(=O)Cc1ccc(C(=O)NC2CCCc3ccccc32)cc1 (centres undefined),nt,nt,3,nt
COCCCNC(=O)c1cc2c(=O)n3cccc(C)c3nc2n(C(C)C)c1=N,18,167*,188*,57*
CCN1CCN(c2cc(=O)n(-c3cc(Cl)ccc3C)c(=O)[nH]2)CC1,0,0,72*,-2
CCOc1cc(C2C3=C(CCCC3=O)Nc3ccc4ncccc4c32)ccc1O (centres undefined),0,18,22*,-3
CC(=O)NC(CC(=O)O)c1ccc([N+](=O)[O-])cc1 (centres undefined),0,9,2,-1

# High-throughput results from PubChem BioAssay.
